Assay results taken from ChEMBL document CHEMBL1147346, “Isolation of pseudoprototimosaponin AIII from rhizomes of Anemarrhena asphodeloides and its hypoglycemic activity in streptozotocin-induced diabetic mice” (1993).

How the values were obtained:
[1] = system: Mus musculus; experiment: Hypoglycemic activity in fasted po dosed streptozotocin-induced diabetic ddY mouse assessed as decrease in blood glucose level after 6 hrs by glucose oxidase method; type: functional; details: for ED50: read-out: ID50 (the source's name)
Method in brief: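 Male ddY mice given streptozotocin 150 mg/kg iv in saline via tail vein, used 1 or 4 weeks later; fasting glucose >150 mg/dl after 13–14 h fast. Graded doses. Percent fall computed from glucose before and after dosing versus 85 mg/dl normal mean. ID50 with 95% confidence limits from dose-inhibition curves; 7–12 mice per point, mean ± SEM.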

[2] = system: Pancreas; experiment: Stimulation of immunoreactive insulin release in perfused Wistar rat pancreas at 1 mg/ml for 10 mins by radioimmunoassay; type: functional
Method in brief: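 Male Wistar rat pancreas (6–7 weeks) perfused via celiac artery with KRB pH 7.4, 0.5% BSA, 2% dextran, 2.8 mM glucose basal, 95% O2/5% CO2. Stimulated with 16.7 mM glucose ± 1 mg/ml test agent for 10 min. Portal vein effluent insulin measured by radioimmunoassay. n = 7.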

[3] = system: Mus musculus; experiment: Effect on blood glucose level in fasted ddY mouse at 50 mg/kg, ip after 6 hrs by glucose oxidase method; type: functional, organism-based; parameters: dose 50 mg/kg
Method in brief: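 Non-diabetic male ddY mice, 7–8 weeks of age (33–41 g), fasted; 50 mg/kg given ip. Blood glucose measured by glucose oxidase on a glucose analyzer.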

[4] = system: Mus musculus; experiment: Hypoglycemic activity in fasted alloxan monohydrate-induced diabetic ddY mouse assessed as decrease in blood glucose level at 50 mg/kg, ip after 6 hrs by glucose oxidase method; type: functional; parameters: scale not given: the % may be the effect or the level left; details: route intraperitoneal
Method in brief: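 Male ddY mice given alloxan monohydrate 90 mg/kg iv bolus in saline via tail vein, used 1 or 4 weeks later; fasting glucose >150 mg/dl after 13–14 h fast. Dosed 50 mg/kg ip; saline control. Glucose oxidase read-out. Percent fall = (A − B)/(A − 85) × 100, A and B being glucose before and 6 h after injection. Means ± SEM, n = 5–10.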

Compound	Activity [1]	ED50 [1]	Activity [2]	Activity [3]	Activity [4]
COc1ccc(Cl)cc1C(=O)NCCc1ccc(S(=O)(=O)NC(=O)NC2CCCCC2)cc1 [GLYBURIDE]	Dose-dependent effect	0.33 mg/kg			
C[C@@H](CCC1(O)O[C@H]2C[C@H]3[C@@H]4CC[C@@H]5C[C@@H](O[C@@H]6O[C@H](CO)[C@H](O)[C@H](O)[C@H]6O[C@@H]6O[C@H](CO)[C@@H](O)[C@H](O)[C@H]6O)CC[C@]5(C)[C@H]4CC[C@]3(C)[C@H]2[C@@H]1C)CO[C@@H]1O[C@H](CO)[C@@H](O)[C@H](O)[C@H]1O (stereo partly specified) [PROTOTIMOSAPONIN AIII]	Dose-dependent effect	6.62 mg/kg	59.7 ng/mL	Dose-dependent effect	73.4%
CC1=C(CC[C@H](C)CO[C@@H]2O[C@H](CO)[C@@H](O)[C@H](O)[C@H]2O)O[C@H]2C[C@H]3[C@@H]4CC[C@@H]5C[C@@H](O[C@@H]6O[C@H](CO)[C@H](O)[C@H](O)[C@H]6O[C@@H]6O[C@H](CO)[C@@H](O)[C@H](O)[C@H]6O)CC[C@]5(C)[C@H]4CC[C@]3(C)[C@@H]12 [PSEUDOPROTOTIMOSAPONIN AIII]	Dose-dependent effect	4.33 mg/kg			82.8%
C[C@H]1CC[C@@]2(OC1)O[C@H]1C[C@H]3[C@@H]4CC[C@@H]5C[C@@H](O[C@@H]6O[C@H](CO)[C@H](O)[C@H](O)[C@H]6O[C@@H]6O[C@H](CO)[C@@H](O)[C@H](O)[C@H]6O)CC[C@]5(C)[C@H]4CC[C@]3(C)[C@H]1[C@@H]2C [TIMOSAPONIN AIII]					64.5%
